G6PDH CS = counter-screen for G6PDH assay hits: L. mesenteroides G6PDH inhibition | 200,000 compounds, 0.12% hits | AID 1020 | Purified L. mesenteroides G6PDH, diaphorase/resazurin coupled fluorescence, 45 min | inhibition, % at 5 µM; in the data active = inhibition above about 50%
HKDC1 inhibitor = inhibitors of human hexokinase HKDC1 | Q2TB90 | recombinant HKDC1, G6PDH/diaphorase resazurin coupled fluorescence | inhibition, % at 20 µM | 340,000 compounds, 0.16% hits | AID 493160;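 active = inhibition above about 35% when tested at 20 µM, limit read from the data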
Target sequence (Q2TB90 whole entry, looked up): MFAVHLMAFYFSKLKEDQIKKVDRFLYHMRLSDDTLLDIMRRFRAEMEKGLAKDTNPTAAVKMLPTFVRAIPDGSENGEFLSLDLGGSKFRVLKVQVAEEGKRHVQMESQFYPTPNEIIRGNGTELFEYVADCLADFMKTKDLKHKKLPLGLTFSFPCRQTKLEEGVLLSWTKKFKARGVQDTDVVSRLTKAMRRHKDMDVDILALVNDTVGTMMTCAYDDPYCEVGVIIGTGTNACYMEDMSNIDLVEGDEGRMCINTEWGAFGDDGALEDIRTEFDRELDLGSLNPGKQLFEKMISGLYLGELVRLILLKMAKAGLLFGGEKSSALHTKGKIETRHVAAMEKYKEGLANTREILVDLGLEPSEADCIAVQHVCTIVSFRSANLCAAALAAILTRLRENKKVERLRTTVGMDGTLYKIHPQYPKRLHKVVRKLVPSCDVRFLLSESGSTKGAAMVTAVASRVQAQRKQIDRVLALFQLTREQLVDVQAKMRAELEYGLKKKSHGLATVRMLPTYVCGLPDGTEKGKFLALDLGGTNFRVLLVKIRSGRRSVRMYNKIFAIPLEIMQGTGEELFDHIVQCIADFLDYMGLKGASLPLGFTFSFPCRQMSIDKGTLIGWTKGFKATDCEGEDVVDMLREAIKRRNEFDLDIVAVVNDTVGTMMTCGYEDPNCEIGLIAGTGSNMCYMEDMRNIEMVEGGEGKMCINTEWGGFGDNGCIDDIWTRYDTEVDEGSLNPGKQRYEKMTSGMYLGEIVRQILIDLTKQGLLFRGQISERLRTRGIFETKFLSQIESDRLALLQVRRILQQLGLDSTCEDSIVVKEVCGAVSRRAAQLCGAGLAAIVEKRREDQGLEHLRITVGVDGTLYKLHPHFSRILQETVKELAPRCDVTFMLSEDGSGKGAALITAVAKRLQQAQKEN
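Material: recombinant HKDC1 hexokinase; Amount: HKDC1 at 5 µg/mL; Medium: Tris pH 8.0 buffer with MgCl2, Tween-20, BSA, BME; Schedule: 90 min reaction incubation at room temperature, dark; Technique: coupled resazurin fluorescence, excitation 525 nm, emission 613 nm.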
Diaph inh CS = counter-screen for diaphorase-based assays: diaphorase inhibitors and chemical oxidizers; inhibition, % at 20 µM; diaphorase resazurin-to-resorufin fluorescence, NADH, 16 min; bacterial (C. kluyveri) enzyme, not human; 190,000 compounds, 0.69% hits;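 active = primary screen inhibition at 20 µM above a set limit, cut at about 50% in these data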
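Test system: Clostridium kluyveri diaphorase enzyme / Quantity: diaphorase at 0.14 U/mL in enzyme working solution / Incubation: 16-min room-temperature incubation before reading / Benchmarks: NADH-free wells as positive control, DMSO-only neutral wells / Signal: resorufin fluorescence 544/590 nm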
Diaph act CS = activates diaphorase or chemically reduces, flagging diaphorase assay artifacts; Diaphorase/resazurin coupled assay, resorufin fluorescence, 16 min; hits give high values; 1 = vehicle wells, 0 = NADH-free wells; activation factor at 20 µM; 190,000 compounds, 0.005% hits; AID 1229;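 active = diaphorase activity raised at least twofold by the compound at 20 µM; inactive = activation factor below 2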
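System – purified diaphorase enzyme from Clostridium kluyveri · Input – enzyme 0.07 U/mL final · Also added – final NADH 0.114 mM, resazurin 0.1 mM · Measured by – fluorescence of resorufin, 544 nm excitation, 590 nm emission · Timing – 16 min enzyme reaction, ambient temperature · Measure – resorufin increase flagging diaphorase activators or reducers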
PfGluPho inh = PfG6PD (Plasmodium falciparum) enzyme inhibition | PfGluPho enzyme, NADPH resazurin-diaphorase fluorescence | inhibition, % at 20 µM | 350,000 compounds, 0.78% hits;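 active = inhibition reaching at least a set limit at 20 µM in the primary screen, cut at about 59% in these data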
PfG6PD confirm = PfG6PD inhibition, single-dose confirmed. 2,400 compounds, 34% hits. recombinant PfGluPho, NADPH-diaphorase-resazurin fluorescence. shares compounds with PfGluPho inh. inhibition, % at 20 µM;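 active = inhibition of at least 50% at 20 µM in any single replicate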
Diaphorase 10uM = inhibits diaphorase or oxidizes, flagging false PfG6PD hits. AID 504862. shares compounds with PfGluPho inh. diaphorase-coupled resazurin reduction, fluorescence, NADPH 10 uM. inhibition, % at 20 µM. 820 compounds, 39% hits;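 active = average inhibition reaching 50% or more with the compound at 20 µM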;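 also: resorufin red fluorescence formed as diaphorase reduces resazurin using NADPH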
Diaphorase 30uM = counter-screen for P. falciparum G6PD inhibitors: diaphorase inhibitors, oxidizers; shares compounds with PfGluPho inh; Diaphorase/resazurin coupled assay, resorufin fluorescence, 30 uM NADPH; inhibition, % at 20 µM; 820 compounds, 29% hits; AID 504863;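 active = inhibition averaging 50% or more, tested at 20 µM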
Numbers stand for hits. The list is not random: actives were taken first. Their share in the collection is about 1.2%.

O=C1/C(=C/c2ccccn2)SC(=S)N1Nc1ncc(C(F)(F)F)cc1Cl was read as HKDC1 inhibitor inactive and PfGluPho inh inactive.
For Cc1ccc(-c2cc(=O)c3cc(F)ccc3[nH]2)cc1 the results were G6PDH CS inactive, HKDC1 inhibitor inactive, Diaph inh CS inactive, Diaph act CS inactive and PfGluPho inh inactive.
CC1CCc2[nH]c3ccc(C(=O)N(C)CC(=O)Nc4ccccc4C(F)(F)F)cc3c2C1 (stereo unspecified) was read as HKDC1 inhibitor inactive, PfGluPho inh 109.8, PfG6PD confirm 63.2, Diaphorase 10uM 52.7 and Diaphorase 30uM inactive.
Cc1cc(NC(=O)c2oc3ccccc3c2C)ccc1-n1cnnn1 was read as G6PDH CS inactive, HKDC1 inhibitor inactive, Diaph inh CS inactive, Diaph act CS inactive, PfGluPho inh 111.3, PfG6PD confirm 73.1, Diaphorase 10uM 71.8 and Diaphorase 30uM inactive.
Cc1cc(Nc2ccc(Cl)cc2)nc(N)n1 was read as G6PDH CS inactive, HKDC1 inhibitor inactive, Diaph inh CS inactive, Diaph act CS inactive, PfGluPho inh 63.0 and PfG6PD confirm inactive.
CCCN(CC(=O)Nc1ccccc1C)C(=O)Cc1n[nH]c(=O)c2ccccc12 was read as HKDC1 inhibitor inactive and PfGluPho inh inactive.
Screening COc1ccc(NC(=O)c2cnc(SC)nc2)cc1 returned HKDC1 inhibitor inactive and PfGluPho inh inactive.
Screening CN1CCN(S(=O)(=O)c2ccc(N3CCN(c4ccc(O)cc4)CC3)c([N+](=O)[O-])c2)CC1 returned HKDC1 inhibitor inactive, PfGluPho inh 72 and PfG6PD confirm inactive.
Screening O=C(Nc1nnc(S(=O)(=O)N2CCCCC2)s1)c1ccc(Cl)cc1 returned HKDC1 inhibitor inactive, PfGluPho inh 105.9, PfG6PD confirm 44.1, Diaphorase 10uM 59.3 and Diaphorase 30uM inactive.
Nn1c(CSc2nc3ccccc3o2)nnc1CSc1nc2ccccc2o1 was read as G6PDH CS inactive, HKDC1 inhibitor inactive, Diaph inh CS inactive, Diaph act CS inactive, PfGluPho inh 87.0, PfG6PD confirm 59.9, Diaphorase 10uM 56.4 and Diaphorase 30uM inactive.
For Cn1ccc(NS(=O)(=O)c2cc(Br)ccc2Br)n1 the results were HKDC1 inhibitor inactive and PfGluPho inh inactive.
Screening CN(C)c1ccc(C2Nc3cccc4cccc(c34)N2)cc1 returned HKDC1 inhibitor inactive and PfGluPho inh inactive.
Screening CCOC(=O)c1ccccc1NS(=O)(=O)c1ccccc1 returned G6PDH CS inactive, HKDC1 inhibitor inactive, Diaph inh CS inactive, Diaph act CS inactive, PfGluPho inh 79.2, PfG6PD confirm 59.6, Diaphorase 10uM 58.1 and Diaphorase 30uM 54.3.
Screening COc1ccc(Cl)cc1S(=O)(=O)N1CCCC(C(=O)N2CCOCC2)C1 (stereo unspecified) returned HKDC1 inhibitor inactive and PfGluPho inh inactive.
For O=C(Nc1ccc(N2CCCC2)c(Cl)c1)c1ccc([N+](=O)[O-])cc1 the results were G6PDH CS inactive, HKDC1 inhibitor inactive, Diaph inh CS inactive, Diaph act CS inactive and PfGluPho inh inactive.
Screening COCCN1C(=O)/C(=C2/C(=O)N(CC(=O)Nc3ccccc3Cl)c3ccccc32)SC1=S returned HKDC1 inhibitor inactive and PfGluPho inh inactive.
Screening COc1ccc(-n2c(C)cc(C(=O)NC3CCCCC3)c2C)cc1 returned G6PDH CS inactive, HKDC1 inhibitor inactive, Diaph inh CS inactive, Diaph act CS inactive, PfGluPho inh 70.6 and PfG6PD confirm inactive.
Screening Cc1ccn2c(Cc3ccccc3)c(-c3ccc(F)cc3)nc2c1 returned PfGluPho inh 77 and PfG6PD confirm inactive.
`O=C(O)c1cc2c(cn1)[nH]c1ccccc12` gave HKDC1 inhibitor inactive and PfGluPho inh inactive.
COc1ccc2cc(C3=CC(=O)CCC3)ccc2c1 was read as HKDC1 inhibitor inactive, PfGluPho inh 79 and PfG6PD confirm inactive.
`COc1cc(C[C@@H]2C(=O)OC[C@H]2Cc2ccc(OC)c(OC)c2)ccc1O` gave HKDC1 inhibitor inactive and PfGluPho inh inactive.
For COc1ccc(C2(C)NC(=O)N(CC3CCCCC3)C2=O)cc1 (stereo unspecified) the results were HKDC1 inhibitor inactive and PfGluPho inh inactive.
Screening Cc1ccc(C)c2sc(NC(=O)c3ccc(N4CCCCC4)c([N+](=O)[O-])c3)nc12 returned G6PDH CS inactive, HKDC1 inhibitor inactive, Diaph inh CS inactive, Diaph act CS inactive and PfGluPho inh inactive.

Assay outcomes deposited in PubChem BioAssay by Sanford-Burnham Center for Chemical Genomics.
